Results: ChEMBL document CHEMBL3352225, “Bioreductively Activated Reactive Oxygen Species (ROS) Generators as MRSA Inhibitors” (ACS Med Chem Lett, 2014)
Values after ≈ are worked out from the molar mass of the structure shown. Values joined by “and” are separate entries in the source; they are usually repeats but may differ in a detail not shown here. Equal entries are not always repeated. One block for each molecule: values may come before it. Active and inactive are the calls of the source. The calls are words filed in the database; no cut-off is given here.

Experiments:
[1] = test system: Staphylococcus aureus; test: Antimicrobial activity against methicillin-sensitive Staphylococcus aureus ATCC 29213 after 18 to 20 hrs by microbroth dilution technique; type: functional
Outline: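 MIC taken as the lowest concentration that prevents visible bacterial growth of MSSA 29213, reported in μg/mL.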

[2] = test system: Staphylococcus aureus; test: Antimicrobial activity against methicillin-resistant Staphylococcus aureus 7425 after 18 to 20 hrs by microbroth dilution technique; type: functional
Outline: (§1)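 Broth microdilution MIC, taken as the lowest concentration preventing visible growth. MRSA 33591 was the reference strain and the others were clinical MRSA isolates. Vancomycin was tested alongside as comparator. Values are reported in μg/mL and μM.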

[3] = test system: Staphylococcus aureus; test: Antimicrobial activity against Staphylococcus aureus assessed as extracellular H2O2 generation at 2 ug/ml measured after 60 mins by Amplex Red-based fluorescence assay; type: functional, organism-based
Outline: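 S. aureus cells were exposed to compound for 60 min, and H2O2 released into the medium was quantified by Amplex Red fluorescence as a surrogate marker for intracellular ROS. Untreated bacteria served as the control.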

[4] = test system: Staphylococcus aureus; test: Antimicrobial activity against methicillin-resistant Staphylococcus aureus B853 after 18 to 20 hrs by microbroth dilution technique; type: functional; outline: as §1
[5] = Selectivity index, ratio of GI50 for human A549 cells to MIC for methicillin-resistant Staphylococcus aureus 33591
[6] = test system: Staphylococcus aureus; test: Antimicrobial activity against Staphylococcus aureus assessed as intracellular superoxide generation measured as formation of 2-OH-E+ measured after 1 hr by dihydroethidium assay; type: functional, organism-based
Outline: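 Intact S. aureus cells were incubated with DHE across a range of compound concentrations. Products were 2-hydroxyethidium (2-OH-E+), which is superoxide-specific, and ethidium (E+), which comes from nonspecific oxidation. Untreated bacteria served as the control.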

[7] = Cytotoxicity against human A549 cells after 72 hrs by MTT assay; type: cell-based
[8] = Superoxide generation in buffer at pH 7.4 at 25 uM measured at 1 min interval for 4 mins by luminol-based chemiluminescence assay in presence of DT-diaphorase
Outline: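 Superoxide from compound plus NQO1 (DT-diaphorase) was followed as a time course by luminol chemiluminescence. The control was compound alone in pH 7.4 buffer.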

[9] = test system: Staphylococcus aureus; test: Antimicrobial activity against methicillin-resistant Staphylococcus aureus 7386 after 18 to 20 hrs by microbroth dilution technique; type: functional; outline: as §1
[10] = test system: Staphylococcus aureus; test: Antimicrobial activity against methicillin-resistant Staphylococcus aureus E288 after 18 to 20 hrs by microbroth dilution technique; type: functional; outline: as §1
[11] = test system: Staphylococcus aureus; test: Antimicrobial activity against methicillin-resistant Staphylococcus aureus E151 after 18 to 20 hrs by microbroth dilution technique; type: functional; outline: as §1
[12] = test system: Staphylococcus aureus; test: Antimicrobial activity against methicillin-resistant Staphylococcus aureus B21838 after 18 to 20 hrs by microbroth dilution technique; type: functional; outline: as §1
[13] = Superoxide generation in buffer at pH 7.4 assessed as formation of 2-OH-E+ at 200 to 500 ug/ml measured after 10 mins by dihydroethidium assay in presence of DT-diaphorase
Outline: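 Compound was incubated with NQO1 (DT-diaphorase). The DHE-derived products 2-OH-E+ (superoxide-specific) and E+ (nonspecific oxidation) were separated and quantified by HPLC. The control was compound in pH 7.4 buffer without enzyme.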

[14] = test system: Staphylococcus aureus; test: Antimicrobial activity against methicillin-sensitive Staphylococcus aureus ATCC 29213 assessed as growth inhibition at 8 times MIC measured over 3 hrs in presence of thiourea; type: functional, organism-based
[15] = test system: Staphylococcus aureus; test: Antimicrobial activity against methicillin-resistant Staphylococcus aureus B0085 after 18 to 20 hrs by microbroth dilution technique; type: functional; outline: as §1
[16] = test system: Staphylococcus aureus; test: Antimicrobial activity against methicillin-sensitive Staphylococcus aureus ATCC 29213 assessed as intracellular oxidative species generation at 0.5 ug/ml measured after 1 hr by dichlorofluorescein-diacetate fluorescence assay; type: functional, organism-based
[17] = test system: Staphylococcus aureus; test: Antimicrobial activity against methicillin-resistant Staphylococcus aureus 7419 after 18 to 20 hrs by microbroth dilution technique; type: functional; outline: as §1
[18] = test system: Staphylococcus aureus; test: Antimicrobial activity against methicillin-resistant Staphylococcus aureus K-1 after 18 to 20 hrs by microbroth dilution technique; type: functional; outline: as §1
[19] = test system: Staphylococcus aureus; test: Antimicrobial activity against methicillin-resistant Staphylococcus aureus 33591 after 18 to 20 hrs by microbroth dilution technique; type: functional; outline: as §1
[20] = test system: Staphylococcus aureus; test: Induction of DNA damage in methicillin-sensitive Staphylococcus aureus ATCC 29213 assessed as upregulation of RecA expression at 6.7 times MIC measured after 120 mins by PCR analysis; type: functional, organism-based
[21] = test system: Staphylococcus aureus; test: Antimicrobial activity against methicillin-resistant Staphylococcus aureus B19506 after 18 to 20 hrs by microbroth dilution technique; type: functional; outline: as §1
[22] = H2O2 generation in buffer at pH 7.4 at 2 ug/ml measured after 5 mins by Amplex Red-based fluorescence assay in presence of DT-diaphorase
[23] = test system: Staphylococcus aureus; test: Antimicrobial activity against methicillin-resistant Staphylococcus aureus E9902 after 18 to 20 hrs by microbroth dilution technique; type: functional; outline: as §1

- MIC [1]: > 32 µg/mL
Structure (SMILES): C=CCn1c2c(c3ccccc3c1=O)C(=O)c1ccccc1C2=O

- MIC [1]: 8 µg/mL (≈ 19.5 µM)
Structure (SMILES): O=C1c2ccccc2C(=O)c2c1c1ccccc1c(=O)n2Cc1ccc([N+](=O)[O-])cc1

- MIC [1]: > 32 µg/mL
Structure (SMILES): O=C1c2ccccc2C(=O)c2c1c1ccccc1c(=O)n2C1CCCCC1

- MIC [1]: > 32 µg/mL
Structure (SMILES): O=C1c2ccccc2C(=O)c2c1c1ccccc1c(=O)n2Cc1ccc(Cl)cc1

- MIC [1]: > 32 µg/mL
Structure (SMILES): O=C1c2ccccc2C(=O)c2c1c1ccccc1c(=O)n2Cc1ccccc1

Structure (SMILES): C[C@@H]1O[C@@H]1P(=O)(O)O [FOSFOMYCIN]
- MIC [1]: 8 µg/mL (≈ 57.9 µM)

- MIC [1]: > 32 µg/mL
Structure (SMILES): CCn1c2c(c3ccccc3c1=O)C(=O)c1ccccc1C2=O

- MIC [1]: 32 µg/mL (≈ 80.9 µM)
Structure (SMILES): COc1ccc(Cn2c3c(c4ccccc4c2=O)C(=O)c2ccccc2C3=O)cc1

- MIC [1]: 1 µg/mL (≈ 3.46 µM)
Structure (SMILES): Cn1c2c(c3ccccc3c1=O)C(=O)c1ccccc1C2=O

Structure (SMILES): NC[C@H]1O[C@H](O[C@H]2[C@H](O)[C@@H](O[C@H]3O[C@H](CO)[C@@H](O)[C@H](N)[C@H]3O)[C@H](N)C[C@@H]2N)[C@H](N)C[C@@H]1O [TOBRAMYCIN]
- MIC [1]: 1 µg/mL (≈ 2.14 µM)

- MIC [1]: > 32 µg/mL
Structure (SMILES): O=C1c2ccccc2C(=O)c2c1c1ccccc1c(=O)n2Cc1ccc(C(F)(F)F)cc1

- MIC [1]: > 32 µg/mL
Structure (SMILES): COC(=O)Cn1c2c(c3ccccc3c1=O)C(=O)c1ccccc1C2=O

- MIC [1]: > 32 µg/mL
Structure (SMILES): CCCn1c2c(c3ccccc3c1=O)C(=O)c1ccccc1C2=O

- MIC [1]: 8 µg/mL (≈ 17.6 µM)
Structure (SMILES): COc1cc(Cn2c3c(c4ccccc4c2=O)C(=O)c2ccccc2C3=O)cc(OC)c1OC

Structure (SMILES): CN[C@H](CC(C)C)C(=O)N[C@H]1C(=O)N[C@@H](CC(N)=O)C(=O)N[C@H]2C(=O)N[C@H]3C(=O)N[C@H](C(=O)N[C@H](C(=O)O)c4cc(O)cc(O)c4-c4cc3ccc4O)[C@H](O)c3ccc(c(Cl)c3)Oc3cc2cc(c3O[C@@H]2O[C@H](CO)[C@@H](O)[C@H](O)[C@H]2O[C@H]2C[C@](C)(N)[C@H](O)[C@H](C)O2)Oc2ccc(cc2Cl)[C@H]1O [VANCOMYCIN]
- MIC [2]: 0.12 µg/mL (≈ 0.0828 µM)

- MIC [1]: > 32 µg/mL
Structure (SMILES): O=C1c2ccccc2C(=O)c2c1c1ccccc1c(=O)n2Cc1ccccc1C(F)(F)F

Structure (SMILES): C#CCn1c2c(c3ccccc3c1=O)C(=O)c1ccccc1C2=O
- Activity [3]: Active
- MIC [2]: 0.12 µg/mL and 0.38 µM
- MIC [4]: 1 µg/mL and 3.19 µM
- Selectivity Index [5]: >5
- Activity [6]: Dose-dependent effect
- MIC [1]: 0.5 µg/mL (≈ 1.6 µM)
- GI50 at 72 h [7]: 8.6 µM
- Activity [8]: Active
- MIC [9]: 1 µg/mL and 3.19 µM
- MIC [10]: 0.5 µg/mL and 1.6 µM
- MIC [11]: 0.5 µg/mL and 1.6 µM
- MIC [12]: 0.5 µg/mL and 1.6 µM
- Activity [13]: Active
- growth inhibition (GI) [14]: inactive
- MIC [15]: 0.5 µg/mL and 1.6 µM
- Activity [16]: Active
- MIC [17]: 0.12 µg/mL and 0.38 µM
- MIC [18]: 0.25 µg/mL and 0.8 µM
- MIC [19]: 0.5 µg/mL and 1.6 µM
- Activity [20]: Active
- MIC [21]: 0.06 µg/mL and 0.19 µM
- Activity [22]: Active
- MIC [23]: 0.5 µg/mL and 1.6 µM
